From PubChem BioAssay
NPY-Y2 antag: NPY-Y2 (human) receptor antagonism; P49146; NPY-Y2 expressing cells, antagonist mode; inhibition, % at 2.7 µM; 0.99% of 140,000 active; AID 793; in the data active means inhibition above about 17%;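 further: 0% = vehicle with agonist challenge and 100% = reference antagonist with challenge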
Target sequence (P49146 whole entry, looked up): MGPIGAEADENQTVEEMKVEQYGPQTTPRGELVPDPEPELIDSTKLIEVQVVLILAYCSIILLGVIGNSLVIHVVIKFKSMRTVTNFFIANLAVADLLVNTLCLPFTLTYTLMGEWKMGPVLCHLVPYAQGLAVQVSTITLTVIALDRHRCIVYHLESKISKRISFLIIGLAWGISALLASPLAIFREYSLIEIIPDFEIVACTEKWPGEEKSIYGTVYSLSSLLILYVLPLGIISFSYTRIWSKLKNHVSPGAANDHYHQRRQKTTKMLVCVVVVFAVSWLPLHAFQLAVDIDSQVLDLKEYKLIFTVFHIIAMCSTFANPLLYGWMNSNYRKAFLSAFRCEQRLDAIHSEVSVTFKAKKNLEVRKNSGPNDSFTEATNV
NPY Y1 blocker: blocks the human neuropeptide Y Y1 receptor; HEK293-CNG Y1 cells, membrane potential fluorescence; NPY at EC95, then isoproterenol; inhibition, % at 3.6 µM; 1% of 200,000 active;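 active means inhibition above the campaign mean inhibition of all tested compounds plus 3 SD, cut at about 20% in these data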;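 further: 0% = DMSO wells given NPY plus isoproterenol and 100% = isoproterenol alone without NPY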
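Material: HEK293 Y1/CNG channel cell line | Also added: NPY (25 nM), isoproterenol (1 µM), Ro 20-1724 (25 µM) | Compound: One concentration, 3.6 µM, in 0.4% DMSO | Schedule: 3 h dye uptake, 1 h room-temperature compound, 45 min post-isoproterenol | Signal: Membrane-potential fluorescent dye readout | Read-out: % inhibition of NPY effect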
NPY2 pot ag: human NPY-Y2 potentiation or agonism, primary screen. activation, % at 3.6 µM. cells expressing NPY-Y2, potentiator/agonist read-out. P49146. 0.45% of 220,000 active; in the data active means activation above about 27%;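 further: cells stimulated with NPY near EC25 plus isoproterenol at EC100; 0% = vehicle plus submaximal agonist and 100% = vehicle plus saturating agonist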
NPY1 pot ag: potentiators or agonists of human neuropeptide Y receptor Y1 | 0.37% of 220,000 active | NPY-Y1 expressing cells, potentiator/agonist activation | AID 1304 | P25929 | activation, % at 3.6 µM; in the data active means activation above about 33%, passing the limit was not always enough;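 further: cells stimulated with NPY at EC10 then isoproterenol at EC100; 0% = low agonist plus stimulus and 100% = saturating agonist plus stimulus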
* marks the source's active call; other numbers are inactive results; / = not tested or not shown. Hits are enriched below; roughly 1.8% of the tested compounds scored in any of these assays.

SMILES	NPY-Y2 antag	NPY Y1 blocker	NPY2 pot ag	NPY1 pot ag
O=C(c1ccccc1)c1coc2ccc(O)c(CN3CCOCC3)c12	6	2	-10	-30
CCCCOc1ccc(CCC(=O)N/N=C/c2ccco2)cc1	/	/	-10	-1
CCOc1ccccc1OCC(O)CNC (configuration not stated)	0	-16	94*	106*
Cc1cccc(OCc2nc(C#N)c(N3CC(C)CC(C)C3)o2)c1 (configuration not stated)	18*	56*	-26	-37
CCOC(=O)C1(Cc2cccc(OC)c2)CCN(Cc2cccc3c2OCO3)CC1	/	21*	-32	-9
Cc1ccccc1N(CC(=O)Nc1ccccc1C(=O)NCc1ccco1)S(=O)(=O)c1ccccc1	2	6	9	7
Cc1ccn2c(Nc3ccccc3C)c(-c3cccnc3)nc2c1	/	0	53*	61*
CCOC(=O)C1=c2/c(=C/c3ccncc3)c(N)c(C(=O)OC)n2C(=O)C(c2ccncc2)S1 (configuration not stated)	/	14	1	5
O=C(CC1C(=O)NCCN1C(=O)Nc1ccccc1)Nc1ccc(F)cc1 (configuration not stated)	/	/	19	10
Cc1ccc2c(c1)NC(=O)C(CC(=O)N(C)Cc1ccccc1)O2 (configuration not stated)	1	4	8	7
CCC(C)(C)n1nnnc1C(c1ccc(C)cc1)N1CCC(C)CC1 (configuration not stated)	20*	39*	-9	-17
CC(=O)N(Cc1cccs1)Cc1cc2cc(C)c(C)cc2nc1Cl	/	-2	-21	-15
O=C(/C(=C/c1ccc(Cl)cc1)c1nc2ccccc2[nH]1)c1cccs1	46*	23*	-9	-50
NC(=O)c1cccn1Cc1cccc(Cl)c1	1	-1	33*	95*
CCCC(=O)Nc1ccc(OCC(O)CNC(C)C)c(C(C)=O)c1 (configuration not stated)	1	-4	5	-12
O=C(Nc1ccc(F)cc1)Nc1cc(OCC(F)(F)F)cc(OCC(F)(F)F)c1	-3	-14	54*	66*
COC(=O)CSc1nnc(-c2ccc(S(=O)(=O)NCc3cccs3)cc2)o1	2	-14	84*	101*
CCN(CC)S(=O)(=O)c1ccc(NC=C(C#N)C#N)cc1	/	/	1	6
Brc1cc(Cc2nnc(-c3ccccc3)o2)c(Br)s1	/	/	12	16
N#Cc1nc(COc2ccccc2Cl)oc1N1CCCC1	/	9	-7	3
CCOC(=O)N(NC(=O)C(O)(c1ccccc1)c1ccccc1)c1ccccc1	20*	46*	1	-28
Cc1cc(Oc2ccc3ccccc3c2)nc(SCC(=O)c2ccccc2)n1	41*	50*	-17	-114
O=C(c1cc2c(s1)-c1ccccc1OC2)N1CCCC1	4	4	31*	42*
O=c1[nH]c2cc(Cl)c([N+](=O)[O-])nc2[nH]1	18*	22*	-15	-61
COc1cnc(SC)nc1Nc1ccc(C#N)cc1	/	/	4	9
SMILES	NPY-Y2 antag	NPY Y1 blocker	NPY2 pot ag	NPY1 pot ag
CC1=[N+](C)c2ccc3ccccc3c2C1(C)C	22*	27*	-32	-71
CCOC(=O)c1cc2occc2n1Cc1c(F)cccc1Cl	7	3	11	-29
CCOC(=O)CSc1nc2c(sc(=S)n2Cc2ccco2)c(=O)n1-c1ccc(F)cc1	19*	21*	-14	-2
Cc1cccc(OCc2nc(C#N)c(N3CCCC3)o2)c1	/	/	-22	-9
Cc1ccc(C(=O)NC(=S)Nc2ccc3c(c2)OCCO3)c(C)c1	8	22*	-23	-17
COc1ccc(-c2cn(-c3ccc(OC)cc3)c3[n+]2-c2ccccc2CC3)cc1	5	8	16	-25
CCN(CC)CCC(=O)NC(C)(C)Cc1ccc(O)cc1	2	1	-4	37*
CCCC[C@@H]1C[C@H]1[C@@H](NC(=O)c1ccco1)c1ccc(Cl)cc1	2	9	2	-25
COc1ccc(C2Nc3ccccc3C(=O)N2Cc2ccco2)cc1COc1ccc(NC(C)=O)cc1 (configuration not stated)	3	3	-12	-12
N=c1n(CCN2CCCC2)c2ccccc2n1CC(O)c1ccco1 (configuration not stated)	4	5	-4	-10
CCN(C(=O)COc1cc(=O)n(CC)c2ccccc12)c1cccc(Cl)c1	2	-6	-6	8
CN(CCO)c1cnccn1	/	-5	0	16
CCCc1cc(-c2n[nH]c(=S)n2CC)cs1	/	12	-15	-24
COc1cccc(NC(=O)c2ccc(NCCCN3CCC(C)CC3)c([N+](=O)[O-])c2)c1	/	0	14	18
C=CCn1c(SCC(=O)Nc2sccc2C(N)=O)nc2ccccc2c1=O	3	3	7	-3
c1ccc2c(N3CCCCC3)nc(N3CCOCC3)nc2c1	/	4	-6	-13
Cc1c[nH]c2cccc(OCC(O)CNC(C)(C)C)c12 (configuration not stated)	0	-18	104*	109*
CC(=O)c1c(C)n(-c2ccccc2)c2ccc(OCC(N)=O)cc12	/	1	5	13
COc1ccccc1N1CCN(C(c2ccc(F)cc2)c2nnnn2C(C)C)CC1 (configuration not stated)	18*	24*	4	-13
CCNc1cc(N2CCOCC2)nc(SC)n1	/	-1	-9	4
COc1ccc2c(c1)CCc1c-2n[nH]c1C(=O)O	-3	-5	40*	32
CC(c1ccccc1)N(NC(=O)C(O)(c1ccccc1)c1ccccc1)C(=O)c1ccccc1 (configuration not stated)	31*	22*	3	3
C=CCc1ccccc1OCC(O)CNC (configuration not stated)	0	-21	101*	110*
COc1ccc(N2CCN(C(=O)CN(C)S(=O)(=O)c3cc(C)ccc3OC)CC2)cc1	/	3	2	19
COc1ccc2c(c1)c(CC(=O)Nc1ccccc1OC)c(C)n2C(=O)c1ccc(Cl)cc1	18*	20*	-13	-27
SMILES	NPY-Y2 antag	NPY Y1 blocker	NPY2 pot ag	NPY1 pot ag
COC(=O)c1ccc(OC)c(CSc2nnc(-c3ccc(C(C)(C)C)cc3)o2)c1	0	5	1	-15
Cc1ccc(-c2nnc(SCc3ccc(C#N)cc3)n2Cc2ccco2)cc1	20*	21*	-12	0
CC1CCN(S(=O)(=O)c2cccc(C(=O)N(Cc3ccccc3)c3ccccn3)c2)CC1	/	22*	-17	-14
CC(C)NCC(O)Cn1c2c(c3ccccc31)CCc1c-2cnn1-c1ccccc1 (configuration not stated)	1	-6	43*	50*
Cn1ccnc1C1CCCCN1Cc1nc(Cc2cccc(C(F)(F)F)c2)no1 (configuration not stated)	/	8	-9	-8
CCCCCOc1ccc(Br)cc1/C(C)=N/NC1=NCCN1	54*	27*	-21	-46
